ChEMBL document CHEMBL1152977, “Phenolic glycosides from Alangium salviifolium leaves with inhibitory activity on LPS-induced NO, PGE(2), and TNF-alpha production” (Bioorg Med Chem Lett, 2009)

Columns and labels:
[1] = system: RAW264.7; assay: Antiinflammatory activity in LPS-stimulated mouse RAW264.7 cells assessed as PGE2 production at 10 uM treated 1 hr before LPS challenge measured after 24 hrs by enzyme immunoassay (RVb=11.5 +/- 0.36 uM); format: functional
[2] = system: RAW264.7; assay: Cytotoxicity against LPS-stimulated mouse RAW264.7 cells assessed as cell viability at 50 uM after 24 hrs by MTT assay; format: cell-based; conditions: raw264.7, 24 h
In short: (§1)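 MTT viability assay on RAW 264.7 cells at up to 50 µM for 24 h, run both with and without LPS.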

[3] = system: RAW264.7; assay: Cytotoxicity against mouse RAW264.7 cells assessed as cell viability at 50 uM after 24 hrs by MTT assay; format: cell-based; conditions: raw264.7, 24 h; in short: as §1
[4] = system: RAW264.7; assay: Antiinflammatory activity in mouse RAW264.7 cells assessed as inhibition of LPS-stimulated NO production treated 1 hr before LPS challenge measured after 24 hrs by Griess reagent assay; format: functional, cell-based
In short: (§2)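 Culture medium (phenol red-free) collected after 1 h compound pretreatment then 24 h with LPS 1 µg/mL; mixed 1:1 with Griess reagent (1% sulfanilamide in 5% phosphoric acid plus 0.1% naphthylethylenediamine-HCl), 10 min room temperature, absorbance 550 nm. Nitrite quantified against NaNO2 serial-dilution standard curve, fresh medium as blank. L-NIL 10 µM positive control; means ± S.E.M., three independent experiments.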

[5] = system: RAW264.7; assay: Antiinflammatory activity in mouse RAW264.7 cells assessed as decrease in LPS-stimulated PGE2 production treated 1 hr before LPS challenge measured after 24 hrs by enzyme immunoassay; format: functional, cell-based
In short: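 Cells pre-incubated 1 h with compound (5, 25, 50 µM tested), then LPS 1 µg/mL for 24 h; PGE2 in culture medium quantified by EIA kit per manufacturer. NS-398 10 µM positive control; means ± S.E.M. of three independent experiments, Student's t-test versus LPS-treated group.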

[6] = system: RAW264.7; assay: Antiinflammatory activity in LPS-stimulated mouse RAW264.7 cells assessed as NO production at 10 uM treated 1 hr before LPS challenge measured after 24 hrs by Griess reagent assay (RVb= 28.72 +/- 1.31 uM); format: functional; in short: as §2
[7] = system: RAW264.7; assay: Antiinflammatory activity in LPS-stimulated mouse RAW264.7 cells assessed as TNFalpha production at 5 uM treated 1 hr before LPS challenge measured after 24 hrs by enzyme immunoassay (RVb=46.7 +/- 4.8 uM); format: functional
[8] = system: RAW264.7; assay: Antiinflammatory activity in LPS-stimulated mouse RAW264.7 cells assessed as TNFalpha production at 25 uM treated 1 hr before LPS challenge measured after 24 hrs by enzyme immunoassay (RVb=46.7 +/- 4.8 uM); format: functional
[9] = system: RAW264.7; assay: Antiinflammatory activity in LPS-stimulated mouse RAW264.7 cells assessed as TNFalpha production at 50 uM treated 1 hr before LPS challenge measured after 24 hrs by enzyme immunoassay (RVb=46.7 +/- 4.8 uM); format: functional

Structure (SMILES)	Activity [1] [ng/mL]	Activity [2]	Activity [3]	Activity [4]	Activity [5]	Activity [6] [µM]	Activity [7] [ng/mL]	Activity [8] [ng/mL]	Activity [9] [ng/mL]
CS(=O)(=O)Nc1ccc([N+](=O)[O-])cc1OC1CCCCC1 [NS-398]	3.2	–	–	–	–	–	–	–	–
O=C(OCc1ccc(O[C@@H]2O[C@H](CO)[C@@H](O)[C@H](O)[C@H]2O)c(O)c1)c1ccccc1 [SALVIIFOSIDE A]	–	Non-toxic	Non-toxic	Dose-dependent effect	Dose-dependent effect	–	–	–	–
CC(=N)NCCCC[C@H](N)C(=O)O [L-NIL]	–	–	–	–	–	11.3	–	–	–
O=C(/C=C/c1ccccc1O)OCc1ccc(O[C@@H]2O[C@H](CO)[C@@H](O)[C@H](O)[C@H]2O)c(O)c1 [SALVIIFOSIDE B]	–	Non-toxic	Non-toxic	Dose-dependent effect	Dose-dependent effect	–	43.2	24.4	11.2
COc1ccccc1/C=C/C(=O)OCc1ccc(O[C@@H]2O[C@H](CO)[C@@H](O)[C@H](O)[C@H]2O)c(O)c1 [SALVIIFOSIDE C]	–	Non-toxic	Non-toxic	Dose-dependent effect	Dose-dependent effect	–	–	–	–
